Laboratory results as given in ChEMBL document CHEMBL1157406, “Cytotoxic metabolites from the fungal endophyte Alternaria sp. and their subsequent detection in its host plant Polygonum senegalense” (J Nat Prod, 2008).
Values after ≈ are worked out from the molar mass of the structure shown.

What was measured:
[1] = target: Casein kinase II subunit alpha (Homo sapiens, UniProt P68400); experiment: Inhibition of recombinant CK2alpha1
How it was run: (§1)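 Purified recombinant kinase, 50 µL reaction. 1 µM [γ-33P]-ATP with substrate; compound added in 10% DMSO. Tested over several concentrations; IC50 in g/mL.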

[2] = target: Receptor tyrosine-protein kinase erbB-2 (Homo sapiens, UniProt P04626); experiment: Inhibition of recombinant ERBB2; how it was run: as §1
[3] = target: Platelet-derived growth factor receptor beta (Homo sapiens, UniProt P09619); experiment: Inhibition of recombinant PDGFRbeta
[4] = target: Proto-oncogene tyrosine-protein kinase Src (Homo sapiens, UniProt P12931); experiment: Inhibition of recombinant SRC; how it was run: as §1
[5] = target: Vascular endothelial growth factor receptor 3 (Homo sapiens, UniProt P35916); experiment: Inhibition of recombinant VEGFR3; how it was run: as §1
Insulin receptor = Insulin receptor (Homo sapiens, UniProt P06213); experiment: Inhibition of recombinant INSR; conditions: read-out: IC50 (converted)
[6] = target: Insulin-like growth factor 1 receptor (Homo sapiens, UniProt P08069); experiment: Inhibition of recombinant IGF1R; how it was run: as §1
[7] = target: Cyclin-dependent kinase 4/cyclin D1 (Homo sapiens, UniProt P11802); experiment: (§2) Inhibition of recombinant CDK4/CycD1; how it was run: as §1
L5178Y [8] = experiment: Cytotoxicity against mouse L5178Y cells at 10 ug/ml by MTT assay; format: functional
[9] = target: T1, Serine/threonine-protein kinase PLK4 (Homo sapiens, UniProt O00444); experiment: Inhibition of recombinant SAK
T1 sequence (O00444 whole entry): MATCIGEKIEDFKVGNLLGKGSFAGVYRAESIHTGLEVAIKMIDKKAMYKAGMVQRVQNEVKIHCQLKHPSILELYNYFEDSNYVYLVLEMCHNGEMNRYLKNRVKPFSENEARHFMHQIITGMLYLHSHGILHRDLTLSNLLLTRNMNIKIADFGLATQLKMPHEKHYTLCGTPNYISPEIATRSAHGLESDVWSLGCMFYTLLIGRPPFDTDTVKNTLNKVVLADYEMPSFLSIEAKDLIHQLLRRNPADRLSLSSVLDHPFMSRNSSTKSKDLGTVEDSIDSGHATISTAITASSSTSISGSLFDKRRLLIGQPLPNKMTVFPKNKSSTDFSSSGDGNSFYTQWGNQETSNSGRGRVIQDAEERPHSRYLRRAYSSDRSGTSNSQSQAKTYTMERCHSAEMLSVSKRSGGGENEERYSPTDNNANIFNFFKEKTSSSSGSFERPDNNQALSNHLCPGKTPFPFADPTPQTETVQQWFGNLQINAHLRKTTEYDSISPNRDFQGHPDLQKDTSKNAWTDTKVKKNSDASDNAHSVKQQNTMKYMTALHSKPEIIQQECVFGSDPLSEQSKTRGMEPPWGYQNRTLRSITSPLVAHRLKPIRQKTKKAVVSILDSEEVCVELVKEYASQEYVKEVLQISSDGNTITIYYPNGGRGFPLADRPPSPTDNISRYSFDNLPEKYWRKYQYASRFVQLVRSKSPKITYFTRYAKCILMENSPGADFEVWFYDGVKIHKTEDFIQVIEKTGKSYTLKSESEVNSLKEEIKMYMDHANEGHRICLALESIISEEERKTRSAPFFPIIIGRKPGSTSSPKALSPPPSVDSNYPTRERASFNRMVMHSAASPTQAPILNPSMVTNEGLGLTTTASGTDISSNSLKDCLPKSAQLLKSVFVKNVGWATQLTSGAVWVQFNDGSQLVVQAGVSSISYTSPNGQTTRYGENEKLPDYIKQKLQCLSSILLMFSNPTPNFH

[10] = target: Serine/threonine-protein kinase B-raf (Homo sapiens, UniProt P15056, V600E); experiment: Inhibition of recombinant B-RAF-V600E mutant; how it was run: as §1
[11] = target: RAC-alpha serine/threonine-protein kinase (Homo sapiens, UniProt P31749); experiment: Inhibition of recombinant AKT1; how it was run: as §1
Ephrin type-B receptor 4 = target: T2, Ephrin type-B receptor 4 (Homo sapiens, UniProt P54760); experiment: Inhibition of recombinant EPHB4; how it was run: as §1
T2 sequence (P54760 whole entry): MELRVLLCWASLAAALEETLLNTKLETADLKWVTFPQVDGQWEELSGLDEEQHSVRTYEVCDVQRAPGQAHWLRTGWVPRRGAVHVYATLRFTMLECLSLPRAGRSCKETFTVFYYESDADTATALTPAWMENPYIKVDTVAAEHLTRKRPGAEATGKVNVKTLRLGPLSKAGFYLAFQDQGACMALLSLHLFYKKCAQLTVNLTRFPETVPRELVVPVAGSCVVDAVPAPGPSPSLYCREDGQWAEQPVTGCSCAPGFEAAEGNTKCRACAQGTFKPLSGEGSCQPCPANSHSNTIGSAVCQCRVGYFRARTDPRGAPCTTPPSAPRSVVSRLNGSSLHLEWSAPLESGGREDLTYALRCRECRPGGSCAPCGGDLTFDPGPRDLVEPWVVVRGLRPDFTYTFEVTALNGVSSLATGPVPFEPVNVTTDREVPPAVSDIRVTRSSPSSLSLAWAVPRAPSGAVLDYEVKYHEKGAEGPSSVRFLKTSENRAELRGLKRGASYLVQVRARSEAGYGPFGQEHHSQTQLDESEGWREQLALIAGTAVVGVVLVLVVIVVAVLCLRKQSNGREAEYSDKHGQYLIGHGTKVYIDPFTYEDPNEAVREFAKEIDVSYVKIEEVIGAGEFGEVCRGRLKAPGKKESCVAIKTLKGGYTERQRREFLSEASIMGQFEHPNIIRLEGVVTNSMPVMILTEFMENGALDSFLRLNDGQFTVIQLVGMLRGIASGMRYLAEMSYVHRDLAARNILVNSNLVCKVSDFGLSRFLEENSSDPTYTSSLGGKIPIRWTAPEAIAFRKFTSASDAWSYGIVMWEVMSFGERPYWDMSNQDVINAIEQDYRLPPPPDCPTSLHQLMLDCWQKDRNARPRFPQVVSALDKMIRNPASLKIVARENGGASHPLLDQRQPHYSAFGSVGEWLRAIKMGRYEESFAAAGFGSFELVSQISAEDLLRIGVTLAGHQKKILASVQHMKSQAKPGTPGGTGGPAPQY

Aurora kinase B = Aurora kinase B (Homo sapiens, UniProt Q96GD4); experiment: Inhibition of recombinant Aurora B; how it was run: as §1
[12] = target: Hepatocyte growth factor receptor (Homo sapiens, UniProt P08581); experiment: Inhibition of recombinant MET
[13] = target: Vascular endothelial growth factor receptor 2 (Homo sapiens, UniProt P35968); experiment: Inhibition of recombinant VEGFR2; how it was run: as §1
Angiopoietin-1 receptor = Angiopoietin-1 receptor (Homo sapiens, UniProt Q02763); experiment: Inhibition of recombinant TIE2; how it was run: as §1
[14] = target: Cyclin-dependent kinase 2 (Homo sapiens, UniProt P24941); experiment: Inhibition of recombinant CDK2/CycA; how it was run: as §1
L5178Y [15] = experiment: Cytotoxicity against mouse L5178Y cells by MTT assay; format: functional, cell-based
How it was run: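 Mouse L5178Y lymphoma cells; MTT microculture tetrazolium read-out, relative to untreated controls. Vehicle controls with 0.1% EGMME/DMSO. Triplicate wells, experiment repeated three times.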

[16] = target: Cyclin-dependent kinase 4/cyclin D1 (Homo sapiens, UniProt P11802+P24385); experiment: as §2; how it was run: as §1

Serine/threonine-protein kinase B-raf, sequence (P15056 2-766 V600E limits assumed): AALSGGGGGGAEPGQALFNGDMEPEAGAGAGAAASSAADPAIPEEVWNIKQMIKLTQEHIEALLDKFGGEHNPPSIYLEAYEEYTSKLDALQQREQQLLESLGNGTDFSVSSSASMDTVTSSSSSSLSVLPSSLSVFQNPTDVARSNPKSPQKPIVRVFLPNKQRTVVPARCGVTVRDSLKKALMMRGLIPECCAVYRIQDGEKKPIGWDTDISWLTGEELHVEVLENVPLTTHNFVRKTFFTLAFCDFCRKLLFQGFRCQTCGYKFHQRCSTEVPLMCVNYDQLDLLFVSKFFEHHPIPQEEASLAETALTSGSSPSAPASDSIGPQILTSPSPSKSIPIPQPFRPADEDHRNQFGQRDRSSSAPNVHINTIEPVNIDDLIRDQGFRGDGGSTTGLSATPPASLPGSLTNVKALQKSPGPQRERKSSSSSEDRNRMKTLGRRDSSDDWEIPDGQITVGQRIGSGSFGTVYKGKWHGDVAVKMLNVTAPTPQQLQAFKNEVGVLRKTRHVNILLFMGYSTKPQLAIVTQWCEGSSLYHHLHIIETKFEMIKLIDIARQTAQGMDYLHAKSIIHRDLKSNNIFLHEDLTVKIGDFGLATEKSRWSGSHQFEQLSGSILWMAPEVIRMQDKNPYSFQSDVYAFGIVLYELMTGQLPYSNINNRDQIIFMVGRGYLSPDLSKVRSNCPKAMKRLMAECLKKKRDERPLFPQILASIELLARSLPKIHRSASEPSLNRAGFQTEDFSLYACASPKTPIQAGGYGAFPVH
Aurora kinase B, sequence (Q96GD4 whole entry): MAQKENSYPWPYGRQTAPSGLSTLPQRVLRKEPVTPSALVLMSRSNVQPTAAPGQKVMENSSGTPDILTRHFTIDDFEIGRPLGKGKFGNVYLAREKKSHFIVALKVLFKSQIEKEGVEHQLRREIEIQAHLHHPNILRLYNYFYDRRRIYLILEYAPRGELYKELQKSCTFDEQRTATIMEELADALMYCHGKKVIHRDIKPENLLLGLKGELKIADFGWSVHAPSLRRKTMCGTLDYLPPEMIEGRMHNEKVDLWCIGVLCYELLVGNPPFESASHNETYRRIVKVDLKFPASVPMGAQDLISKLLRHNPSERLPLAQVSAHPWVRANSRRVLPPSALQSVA
Casein kinase II subunit alpha, sequence (P68400 whole entry): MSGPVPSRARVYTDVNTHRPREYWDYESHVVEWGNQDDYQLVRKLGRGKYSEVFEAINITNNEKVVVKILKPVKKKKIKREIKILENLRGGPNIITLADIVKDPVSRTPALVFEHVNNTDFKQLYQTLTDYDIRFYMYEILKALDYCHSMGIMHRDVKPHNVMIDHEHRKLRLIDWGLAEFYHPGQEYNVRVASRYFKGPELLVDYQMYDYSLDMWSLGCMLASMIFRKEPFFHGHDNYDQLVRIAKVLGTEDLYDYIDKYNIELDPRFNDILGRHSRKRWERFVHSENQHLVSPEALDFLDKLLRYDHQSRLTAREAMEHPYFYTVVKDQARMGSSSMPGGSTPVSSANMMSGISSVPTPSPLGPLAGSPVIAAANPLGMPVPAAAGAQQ
Insulin-like growth factor 1 receptor, sequence (P08069 31-736 limits assumed): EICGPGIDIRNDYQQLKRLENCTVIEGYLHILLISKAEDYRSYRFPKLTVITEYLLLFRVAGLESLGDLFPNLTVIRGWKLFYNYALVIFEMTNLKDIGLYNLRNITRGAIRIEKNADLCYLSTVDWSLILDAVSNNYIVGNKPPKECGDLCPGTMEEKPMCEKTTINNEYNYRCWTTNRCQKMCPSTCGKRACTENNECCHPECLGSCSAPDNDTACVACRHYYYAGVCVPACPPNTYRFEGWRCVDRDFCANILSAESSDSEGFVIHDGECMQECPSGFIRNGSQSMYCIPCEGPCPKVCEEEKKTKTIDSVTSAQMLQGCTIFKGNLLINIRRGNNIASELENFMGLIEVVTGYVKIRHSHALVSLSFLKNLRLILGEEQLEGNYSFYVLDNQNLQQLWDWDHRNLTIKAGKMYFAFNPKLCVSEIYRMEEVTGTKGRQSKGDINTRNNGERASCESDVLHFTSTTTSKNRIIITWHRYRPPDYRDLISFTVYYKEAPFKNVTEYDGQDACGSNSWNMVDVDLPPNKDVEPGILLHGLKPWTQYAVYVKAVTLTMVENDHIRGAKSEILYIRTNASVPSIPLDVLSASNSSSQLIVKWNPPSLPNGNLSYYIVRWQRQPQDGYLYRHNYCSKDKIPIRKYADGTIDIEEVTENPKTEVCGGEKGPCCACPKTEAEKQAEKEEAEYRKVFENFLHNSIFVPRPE
Insulin-like growth factor 1 receptor, sequence (P08069 741-1367 limits assumed): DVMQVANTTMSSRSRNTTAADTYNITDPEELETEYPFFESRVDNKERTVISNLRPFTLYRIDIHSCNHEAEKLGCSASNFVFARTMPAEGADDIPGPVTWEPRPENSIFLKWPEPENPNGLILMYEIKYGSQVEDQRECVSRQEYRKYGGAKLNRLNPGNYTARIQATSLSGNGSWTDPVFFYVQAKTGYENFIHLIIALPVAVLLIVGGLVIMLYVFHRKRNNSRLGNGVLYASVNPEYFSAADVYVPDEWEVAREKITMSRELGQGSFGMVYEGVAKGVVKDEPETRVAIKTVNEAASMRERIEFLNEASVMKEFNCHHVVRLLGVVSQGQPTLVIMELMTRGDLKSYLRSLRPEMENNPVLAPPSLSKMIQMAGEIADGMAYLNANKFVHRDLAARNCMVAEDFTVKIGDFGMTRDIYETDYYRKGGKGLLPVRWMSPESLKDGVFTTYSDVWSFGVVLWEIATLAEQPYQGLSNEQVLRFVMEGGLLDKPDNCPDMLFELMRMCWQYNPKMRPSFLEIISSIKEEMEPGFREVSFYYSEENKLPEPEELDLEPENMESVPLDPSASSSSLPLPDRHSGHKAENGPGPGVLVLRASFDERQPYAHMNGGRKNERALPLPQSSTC
Hepatocyte growth factor receptor, sequence (P08581 whole entry): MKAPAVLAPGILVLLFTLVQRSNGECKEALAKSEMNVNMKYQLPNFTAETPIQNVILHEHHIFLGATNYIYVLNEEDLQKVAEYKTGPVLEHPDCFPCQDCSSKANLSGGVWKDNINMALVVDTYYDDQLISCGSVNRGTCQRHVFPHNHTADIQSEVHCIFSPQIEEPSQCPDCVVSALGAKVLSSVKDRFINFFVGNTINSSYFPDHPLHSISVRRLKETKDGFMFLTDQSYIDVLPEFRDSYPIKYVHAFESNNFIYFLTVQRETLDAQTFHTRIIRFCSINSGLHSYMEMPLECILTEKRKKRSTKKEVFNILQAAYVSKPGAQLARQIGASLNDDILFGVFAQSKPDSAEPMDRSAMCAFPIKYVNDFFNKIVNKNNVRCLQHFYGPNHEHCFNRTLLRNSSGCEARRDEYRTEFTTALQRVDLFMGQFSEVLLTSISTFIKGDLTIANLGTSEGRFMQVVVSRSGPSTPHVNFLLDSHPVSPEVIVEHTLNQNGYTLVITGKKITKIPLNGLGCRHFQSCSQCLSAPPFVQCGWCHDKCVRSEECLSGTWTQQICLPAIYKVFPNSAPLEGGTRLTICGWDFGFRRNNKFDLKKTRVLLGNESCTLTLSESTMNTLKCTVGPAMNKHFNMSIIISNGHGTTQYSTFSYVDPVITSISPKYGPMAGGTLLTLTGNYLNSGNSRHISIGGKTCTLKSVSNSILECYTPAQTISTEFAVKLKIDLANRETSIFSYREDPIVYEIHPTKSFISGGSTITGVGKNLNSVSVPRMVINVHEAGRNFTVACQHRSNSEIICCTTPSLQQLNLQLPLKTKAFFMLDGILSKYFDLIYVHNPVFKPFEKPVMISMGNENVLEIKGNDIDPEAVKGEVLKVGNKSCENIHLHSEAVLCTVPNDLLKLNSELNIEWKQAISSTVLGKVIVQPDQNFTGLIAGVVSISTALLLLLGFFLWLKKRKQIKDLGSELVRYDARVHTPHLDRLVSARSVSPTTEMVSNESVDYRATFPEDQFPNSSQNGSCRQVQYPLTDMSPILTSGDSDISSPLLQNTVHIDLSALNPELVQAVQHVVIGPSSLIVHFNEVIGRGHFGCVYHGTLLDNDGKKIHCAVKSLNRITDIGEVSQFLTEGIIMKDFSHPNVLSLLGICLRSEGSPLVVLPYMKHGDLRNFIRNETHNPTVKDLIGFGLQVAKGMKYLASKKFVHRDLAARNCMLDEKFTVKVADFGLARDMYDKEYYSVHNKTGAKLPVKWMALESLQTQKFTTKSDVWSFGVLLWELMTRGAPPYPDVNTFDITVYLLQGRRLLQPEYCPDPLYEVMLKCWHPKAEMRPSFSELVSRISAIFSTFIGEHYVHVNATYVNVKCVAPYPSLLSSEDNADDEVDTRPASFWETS
RAC-alpha serine/threonine-protein kinase, sequence (P31749 whole entry): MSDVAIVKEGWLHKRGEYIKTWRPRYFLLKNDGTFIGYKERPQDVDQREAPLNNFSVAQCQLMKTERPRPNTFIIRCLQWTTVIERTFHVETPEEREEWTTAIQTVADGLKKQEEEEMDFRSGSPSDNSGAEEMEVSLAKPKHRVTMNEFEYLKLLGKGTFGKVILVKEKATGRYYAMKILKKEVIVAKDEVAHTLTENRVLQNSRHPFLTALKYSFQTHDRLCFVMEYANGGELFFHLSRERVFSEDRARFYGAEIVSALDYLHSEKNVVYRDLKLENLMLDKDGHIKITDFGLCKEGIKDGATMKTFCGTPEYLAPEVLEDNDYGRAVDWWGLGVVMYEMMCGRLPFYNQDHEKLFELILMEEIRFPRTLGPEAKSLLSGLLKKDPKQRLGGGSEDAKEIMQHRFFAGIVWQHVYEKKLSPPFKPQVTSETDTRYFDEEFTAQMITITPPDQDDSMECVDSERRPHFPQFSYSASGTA

Structure (SMILES) | IC50 [1] | IC50 ([2]; read-out: IC50 (converted)) | IC50 ([4]; read-out: IC50 (converted)) | IC50 [5] | IC50 (Insulin receptor) | IC50 [6] | IC50 [7] | Activity (L5178Y [8]) | IC50 [9] | IC50 ([10]; read-out: IC50 (converted)) | IC50 ([11]; read-out: IC50 (converted)) | IC50 (Ephrin type-B receptor 4; read-out: IC50 (converted)) | IC50 (Aurora kinase B; read-out: IC50 (converted)) | IC50 ([12]; read-out: IC50 (converted)) | IC50 [13] | IC50 (Angiopoietin-1 receptor; read-out: IC50 (converted)) | IC50 ([14]; read-out: IC50 (converted)) | EC50 (L5178Y [15]) | IC50 ([6]; read-out: IC50 (converted)) | IC50 [11] | also measured
COc1cc(O)c2c(=O)oc3c(O)c(O)cc(C)c3c2c1 | > 1 ×10⁻⁵ g/ml | 9.37 µM | 4.86 µM | 3.9 ×10⁻⁷ g/ml | 4.51 µM | 9.1 ×10⁻⁷ g/ml | 5.9 µM | 47.1% | 8.3 ×10⁻⁷ g/ml | 5.2 µM | 18.4 µM | 7.29 µM | 3.82 µM | 5.9 µM | 6.4 ×10⁻⁷ g/ml | 4.86 µM | 8.33 µM |  |  |  | IC50 ([3]; read-out: IC50 (converted)): 6.24 µM
COc1cc(O)c2c(=O)oc3cc(O)cc(C)c3c2c1 | > 1 ×10⁻⁵ g/ml | 16.5 µM | 4.41 µM | 9.6 ×10⁻⁷ g/ml | 29 µM |  | 7.71 µM | 1.8% |  | 17.6 µM | 29 µM | 5.14 µM | 4.77 µM |  |  | 12.9 µM | 13.2 µM | 7.8 µg/mL (≈ 28.6 µM) | 6.24 µM |  | IC50 ([9]; read-out: IC50 (converted)): 9.18 µM; IC50 ([13]; read-out: IC50 (converted)): 4.04 µM
COc1cc(O)c2c(c1)C1(OC2=O)C(C)=CC(=O)C1O (centres undefined) [TALAROFLAVONE] | > 1 ×10⁻⁵ g/ml |  |  | > 1 ×10⁻⁵ g/ml |  | > 1 ×10⁻⁵ g/ml |  | 92.9% | > 1 ×10⁻⁵ g/ml |  |  |  |  |  | > 1 ×10⁻⁵ g/ml |  |  |  |  | > 1 ×10⁻⁵ g/ml | IC50 [2]: > 1 ×10⁻⁵ g/ml; IC50 [4]: > 1 ×10⁻⁵ g/ml; IC50 [16]: > 1 ×10⁻⁵ g/ml; IC50 [10]: > 1 ×10⁻⁵ g/ml; IC50 (Ephrin type-B receptor 4): > 1 ×10⁻⁵ g/ml; IC50 (Aurora kinase B): > 1 ×10⁻⁵ g/ml; IC50 [12]: > 1 ×10⁻⁵ g/ml; IC50 (Angiopoietin-1 receptor): > 1 ×10⁻⁵ g/ml; IC50 [14]: > 1 ×10⁻⁵ g/ml
Cc1cc(O)cc2oc(=O)c3c(O)cc(O)cc3c12 [ALTERNARIOL] |  | 36.4 µM | 17 µM |  |  |  | 9.29 µM | 3.7% | 9.6 ×10⁻⁷ g/ml | 6.2 µM |  |  |  | 20.9 µM | 9.2 ×10⁻⁷ g/ml | 27.1 µM | 12.8 µM | 1.7 µg/mL (≈ 6.58 µM) | 13.2 µM | > 1 ×10⁻⁵ g/ml | IC50 ([1]; read-out: IC50 (converted)): 7.75 µM; IC50 [3]: 8.9 ×10⁻⁷ g/ml; IC50 ([5]; read-out: IC50 (converted)): 5.03 µM; IC50 (Ephrin type-B receptor 4): > 1 ×10⁻⁵ g/ml; IC50 (Aurora kinase B): 4.2 ×10⁻⁷ g/ml
